From ChEMBL document CHEMBL1152355, “Application of a 3,3-diphenylpentane skeleton as a multi-template for creation of HMG-CoA reductase inhibitors” (Bioorg Med Chem Lett, 2009)

Assays:
[1] = molecular target: T1, 3-hydroxy-3-methylglutaryl-coenzyme A reductase (Rattus norvegicus, UniProt P51639); assay: Inhibition of rat HMG-CoA reductase using 3.7 MBq DL-[3-14C]HMG-CoA
T1 sequence (P51639 whole entry): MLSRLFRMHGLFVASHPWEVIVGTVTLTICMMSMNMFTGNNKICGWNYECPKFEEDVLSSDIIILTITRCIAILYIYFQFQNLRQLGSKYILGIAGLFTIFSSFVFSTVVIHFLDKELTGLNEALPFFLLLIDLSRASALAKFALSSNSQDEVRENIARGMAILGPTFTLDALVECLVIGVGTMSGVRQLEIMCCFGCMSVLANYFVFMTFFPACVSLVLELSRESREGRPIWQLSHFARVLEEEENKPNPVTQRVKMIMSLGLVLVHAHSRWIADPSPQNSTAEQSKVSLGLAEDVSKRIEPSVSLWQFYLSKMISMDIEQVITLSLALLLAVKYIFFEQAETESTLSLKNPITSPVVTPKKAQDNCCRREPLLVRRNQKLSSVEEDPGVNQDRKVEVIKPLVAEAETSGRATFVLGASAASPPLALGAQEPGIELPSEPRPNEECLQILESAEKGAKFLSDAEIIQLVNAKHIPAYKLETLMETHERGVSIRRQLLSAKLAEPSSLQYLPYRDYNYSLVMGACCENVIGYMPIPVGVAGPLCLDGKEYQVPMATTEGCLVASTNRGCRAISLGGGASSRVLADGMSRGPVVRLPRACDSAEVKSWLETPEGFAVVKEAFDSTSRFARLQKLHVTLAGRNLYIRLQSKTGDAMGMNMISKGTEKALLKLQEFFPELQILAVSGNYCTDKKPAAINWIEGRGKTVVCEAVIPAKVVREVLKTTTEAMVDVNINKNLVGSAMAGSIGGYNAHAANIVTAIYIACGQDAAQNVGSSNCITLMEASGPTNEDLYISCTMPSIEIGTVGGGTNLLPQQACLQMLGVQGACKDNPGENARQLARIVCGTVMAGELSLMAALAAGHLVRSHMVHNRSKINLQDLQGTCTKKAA
Procedure, shortened: (§1)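 Rat HMG-CoA reductase (method A): 3.7 MBq DL-[3-14C]HMG-CoA with 10 mg microsomal protein, 37 °C for 30 min. The reaction was stopped with 2 M HCl and metabolites were converted to mevalonolactone. Products were separated by silica TLC in acetone/benzene (1:1 v/v), and spot radioactivity was read by bioimaging analyzer.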

[2] = molecular target: T1, 3-hydroxy-3-methylglutaryl-coenzyme A reductase; assay: Inhibition of rat HMG-CoA reductase at […] using 3.7 MBq DL-[3-14C]HMG-CoA; procedure, shortened: as §1
[3] = molecular target: T1, 3-hydroxy-3-methylglutaryl-coenzyme A reductase; assay: Inhibition of rat HMG-CoA reductase using 0.37 MBq DL-[3-14C]HMG-CoA
Procedure, shortened: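 Method B used the lower substrate level, 0.37 MBq DL-[3-14C]HMG-CoA, with rat microsomal fraction (10 mg protein) at 37 °C for 30 min. Stopped with 2 M HCl, with conversion to mevalonolactone. Separation was on silica TLC with acetone/benzene 1:1, and radioactivity per spot was quantified by bioimaging. The IC50 was taken from this readout.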

| SMILES | IC50 [3] | other results |
| --- | --- | --- |
| CCC(CC)(c1cccc(F)c1)c1ccc(/C=C/[C@@H](O)C[C@@H](O)CC(=O)O)c(C(C)C)c1 | – | IC50 [1]: 92000 nM |
| CCC(CC)(c1ccc(F)cc1)c1ccc(/C=C/[C@@H](O)C[C@@H](O)CC(=O)[O-])cc1.[Na+] | – | IC50 [2]: Not Active |
| CC[C@H](C)C(=O)O[C@H]1CCC=C2C=C[C@H](C)[C@H](CC[C@@H]3C[C@@H](O)CC(=O)O3)[C@H]21 [MEVASTATIN] | 40 nM | – |
| CCC(CC)(c1ccccc1)c1ccc(/C=C/[C@@H](O)C[C@@H](O)CC(=O)O)c(-c2ccc(F)cc2)c1 | 150 nM | – |
| CCC(CC)(c1ccccc1)c1ccc(/C=C/[C@@H](O)C[C@@H](O)CC(=O)O)c(C(C)C)c1 | 1800 nM | – |
